Measured values taken from ChEMBL document CHEMBL4321802, “Antioxidant-Conjugated 1,2,4-Triazolo[4,3-a]pyrazin-3-one Derivatives: Highly Potent and Selective Human A2A Adenosine Receptor Antagonists Possessing Protective Efficacy in Neuropathic Pain” (J Med Chem, 2019).
Calls of active or inactive are those of the source.

Tests used:
Adenosine receptor A1 = biological target: T1, Adenosine receptor A1 (Homo sapiens, UniProt P30542); assay: Displacement of [3H]CCPA from human adenosine A1 receptor expressed in CHO cell membranes by radioligand competition assay
T1 sequence (P30542 whole entry): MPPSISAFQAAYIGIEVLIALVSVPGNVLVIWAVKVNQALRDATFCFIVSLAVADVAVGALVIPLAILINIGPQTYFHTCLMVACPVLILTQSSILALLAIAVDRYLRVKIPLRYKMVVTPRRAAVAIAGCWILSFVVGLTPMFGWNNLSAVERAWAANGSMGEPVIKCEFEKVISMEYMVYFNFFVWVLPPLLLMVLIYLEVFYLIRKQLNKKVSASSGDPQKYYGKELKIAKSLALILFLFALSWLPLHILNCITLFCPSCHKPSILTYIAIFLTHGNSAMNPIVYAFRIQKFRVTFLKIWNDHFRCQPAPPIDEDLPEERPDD
Summary of the method: (§1)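 Membranes from stably transfected CHO cells were made by 1000 g, then 100 000g spins. hA1 used 1.0 nM [³H]CCPA in 50 mM Tris/HCl pH 7.4. hA3 used 1.0 nM [³H]HEMADO in 50 mM Tris/HCl, 10 mM MgCl2, 1 mM EDTA, pH 8.25. Ki from competition curves, each concentration tested three to five times in triplicate, mean ± S.E.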

Adenosine receptor A2a [1] = biological target: T2, Adenosine receptor A2a (Homo sapiens, UniProt P29274); assay: Displacement of [3H]NECA from human adenosine A2A receptor expressed in CHO cell membranes by radioligand competition assay
Adenosine receptor A3 = biological target: T3, Adenosine receptor A3 (Homo sapiens, UniProt P0DMS8); assay: Displacement of [3H]HEMADO from human adenosine A3 receptor expressed in CHO cell membranes by radioligand competition assay; summary of the method: as §1
T3 sequence (P0DMS8 whole entry): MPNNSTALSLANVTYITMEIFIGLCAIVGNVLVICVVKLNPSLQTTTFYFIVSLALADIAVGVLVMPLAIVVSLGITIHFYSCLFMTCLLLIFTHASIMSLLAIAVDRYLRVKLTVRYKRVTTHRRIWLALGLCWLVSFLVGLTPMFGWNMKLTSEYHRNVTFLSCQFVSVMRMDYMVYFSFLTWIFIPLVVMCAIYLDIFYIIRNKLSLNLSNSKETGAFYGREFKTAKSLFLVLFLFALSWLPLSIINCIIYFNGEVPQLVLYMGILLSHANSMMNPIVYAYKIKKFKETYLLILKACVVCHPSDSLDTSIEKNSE

Adenosine receptor A2b = biological target: T4, Adenosine receptor A2b (Homo sapiens, UniProt P29275); assay: Antagonist activity at human adenosine A2B receptor expressed in CHO cells assessed as inhibition of NECA-stimulated adenylyl cyclase activity by Glo-sensor cAMP assay; format: functional, cell-based
T4 sequence (P29275 whole entry): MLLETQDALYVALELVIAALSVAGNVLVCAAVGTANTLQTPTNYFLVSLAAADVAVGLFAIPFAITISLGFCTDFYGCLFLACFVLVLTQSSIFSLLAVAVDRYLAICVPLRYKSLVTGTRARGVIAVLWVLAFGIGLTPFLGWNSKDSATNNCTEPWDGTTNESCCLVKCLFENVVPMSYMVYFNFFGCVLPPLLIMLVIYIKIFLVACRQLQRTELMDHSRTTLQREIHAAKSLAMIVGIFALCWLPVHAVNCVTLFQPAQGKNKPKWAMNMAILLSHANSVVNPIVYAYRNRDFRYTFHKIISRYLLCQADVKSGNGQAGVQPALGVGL
Summary of the method: (§2)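 CHO cells stably expressing hA2A or hA2B AR and transiently the GloSensor cAMP biosensor. Cells were equilibrated 2 h at rt in CO2-independent medium with 3% v/v GloSensor reagent and 10% FBS. Compounds at graded concentrations were tested against NECA-induced cAMP rise; luminescence as % of maximal RLU. IC50 from nonlinear regression. Three to five runs in triplicate, mean ± S.E.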

Adenosine receptor A2a [2] = biological target: T2, Adenosine receptor A2a; assay: Antagonist activity at human adenosine A2A receptor expressed in CHO cells assessed as inhibition of NECA-stimulated adenylyl cyclase activity by Glo-sensor cAMP assay; format: functional, cell-based; summary of the method: as §2
Microglia [3] = assay: Neuroprotective activity against 10 uM Oxaliplatin-induced neurotoxicity in Sprague-Dawley rat microglia assessed as cell viability at 10 uM incubated fro 24 hrs by MTT assay (reference value: 33.2 +/- 1.3%); format: functional
Microglia [4] = assay: Neuroprotective activity against 30 uM Oxaliplatin-induced neurotoxicity in Sprague-Dawley rat microglia assessed as cell viability at 10 uM incubated fro 24 hrs by MTT assay (reference value: 19.1 +/- 0.8%); format: functional
Microglia [5] = assay: Antioxidant activity in Sprague-Dawley rat microglia assessed as suppression of oxaliplatin-dependent increase in superoxide dismutase-inhibitable superoxide anion generation at 10 uM incubated for 4 hrs in presence of oxaliplatin by spectrophotometry based cytochrome c assay; format: functional, cell-based
Summary of the method: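 Primary neonatal (P1–P3) Sprague–Dawley rat cortical microglia (95–98% Iba1-positive), grown to confluence at 5×10⁵/well. Cells incubated 4 h at 37 °C in serum-free DMEM with cytochrome c (1 mg/ml), ± 100 µM oxaliplatin, ± compounds at 10 µM. Absorbance at 550 nm, minus the value with bovine SOD (300 mU/ml). O2•− calculated with ε 2.1×10⁴ M⁻¹ cm⁻¹, as µM/mg protein/4 h. Three experiments, mean ± SEM.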

Microglia [6] = assay: Antioxidant activity in Sprague-Dawley rat microglia assessed as suppression of oxaliplatin-induced reduction in catalase activity at 10 uM incubated for 24 hrs in presence of oxaliplatin by Amplex red dye based assay; format: functional, cell-based
Summary of the method: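 Primary rat microglia (5·10⁵ cells/well) exposed 24 h to oxaliplatin 10 µM ± compounds at 10 µM. Cells washed, scraped in PBS, freeze-thawed and spun 13,000×g for 10 min at 4 °C. Catalase read in the supernatant with an Amplex Red kit, normalised to BCA protein; untreated control set to 100%. Three experiments, mean ± SEM.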

Mus musculus = assay: Analgesic activity in CD1 albino mouse model of oxaliplatin-induced neuropathy hypersensitivity assessed as increase pain threshold at 10 to 30 mg/kg, po dosed from day 14 post oxaliplatin challenge and measured after 15 to 45 mins post dose by cold plate test; format: functional, organism-based
Summary of the method: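 Male CD-1 mice (22–25 g) given oxaliplatin 2.4 mg kg⁻¹ i.p. in 5% glucose on days 1-2, 5-9 and 12-14; controls got vehicle. On day 14, compounds suspended in 1% carboxymethylcellulose were given once p.o. Cold plate held at 4 °C ± 1 °C; latency to first hind-paw licking/lifting recorded, 60 s cut-off. Mean ± SEM, two experimental sets; one-way ANOVA with Bonferroni.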

Adenosine receptor A2a [7] = biological target: Adenosine receptor A2a (Rattus norvegicus, UniProt P30543); assay: Displacement of [3H]NECA from rat adenosine A2A receptor expressed in CHO cell membranes by radioligand competition assay
[8] = Half life in 50 mM Tris buffer; format: physicochemical
Summary of the method: (§3)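 Compounds incubated at 37 °C in 50 mM Tris buffer pH 7.4 or in pooled healthy-volunteer human plasma (stored -80 °C). Concentration followed over time by LC-MS/MS; t1/2 taken from the decay rate of ln(concentration) versus time. Half-lives above 240 min cannot be resolved and are given as ≥240. Ketoprofen ethyl ester served as plasma-activity reference.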

[9] = Half life in human plasma; format: ADME, cell-free; summary of the method: as §3

T2 sequence (P29274 whole entry): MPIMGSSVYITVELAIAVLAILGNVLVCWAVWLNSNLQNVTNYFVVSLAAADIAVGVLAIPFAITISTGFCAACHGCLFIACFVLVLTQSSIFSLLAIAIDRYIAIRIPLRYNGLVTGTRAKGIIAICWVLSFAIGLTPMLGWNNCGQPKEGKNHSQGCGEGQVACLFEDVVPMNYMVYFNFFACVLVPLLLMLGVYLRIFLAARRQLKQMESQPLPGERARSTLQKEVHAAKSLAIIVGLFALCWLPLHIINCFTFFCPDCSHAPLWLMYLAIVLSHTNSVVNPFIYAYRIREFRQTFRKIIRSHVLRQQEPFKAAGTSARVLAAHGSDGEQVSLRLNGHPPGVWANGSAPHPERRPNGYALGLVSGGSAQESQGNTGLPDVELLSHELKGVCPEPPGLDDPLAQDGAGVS
Adenosine receptor A2a (Rattus norvegicus, UniProt P30543), sequence (P30543 whole entry): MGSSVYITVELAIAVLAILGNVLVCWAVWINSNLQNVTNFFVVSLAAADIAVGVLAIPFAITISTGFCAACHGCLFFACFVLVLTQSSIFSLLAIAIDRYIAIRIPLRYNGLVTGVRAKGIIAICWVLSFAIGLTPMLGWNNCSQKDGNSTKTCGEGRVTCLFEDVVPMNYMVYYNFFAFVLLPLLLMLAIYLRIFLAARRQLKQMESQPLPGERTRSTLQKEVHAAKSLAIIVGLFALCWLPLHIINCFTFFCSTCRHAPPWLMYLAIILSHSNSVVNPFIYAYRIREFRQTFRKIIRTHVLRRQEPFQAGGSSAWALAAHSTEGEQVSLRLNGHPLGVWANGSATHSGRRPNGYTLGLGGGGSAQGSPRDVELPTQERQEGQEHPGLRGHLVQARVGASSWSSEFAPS

Ki (Adenosine receptor A1) [µM] | Ki (Adenosine receptor A2a [1]) [µM] | Ki (Adenosine receptor A3) [µM] | IC50 (Adenosine receptor A2b) [µM] | IC50 (Adenosine receptor A2a [2]) [µM] | Ki (Adenosine receptor A2a [7]) [µM] | half-life [8] [h] | half-life [9] [h] | SMILES | Activity (Microglia [3]) [%] | Activity (Microglia [4]) [%] | Activity (Microglia [5]) | Activity (Microglia [6]) | Activity (Mus musculus)
0.289 | 0.0149 | 2.13 | > 30 |  |  |  |  | NCCOc1ccc(-c2cn3c(=O)n(-c4ccccc4)nc3c(N)n2)cc1 |  |  |  |  | 
0.0084 | 0.005 | > 30 | > 30 |  |  |  |  | Nc1nc(-c2ccc(NC(=O)CCCCC3CCSS3)cc2)cn2c(=O)n(-c3ccccc3)nc12 (configuration not stated) |  |  |  |  | 
0.479 | 0.00059 | 0.509 | 9.66 |  |  |  |  | NCCC(=O)Nc1ccc(-c2cn3c(=O)n(-c4ccccc4)nc3c(N)n2)cc1 |  |  |  |  | 
0.013 | 0.0074 | 0.038 | > 30 |  |  |  |  | Nc1nc(-c2ccc3c(c2)OCO3)cn2c(=O)n(-c3ccccc3)nc12 |  |  |  |  | 
0.059 | 0.0057 | 0.0801 | > 30 |  |  |  |  | COc1ccc(-c2cn3c(=O)n(-c4ccccc4)nc3c(N)n2)cc1OC |  |  |  |  | 
> 30 | 0.0545 | > 30 | > 30 | 0.263 | 0.086 | ≥ 4 | ≥ 4 | CC(C)(C)c1cc(C(=O)NCCC(=O)Nc2ccc(-c3cn4c(=O)n(-c5ccccc5)nc4c(N)n3)cc2)cc(C(C)(C)C)c1O | 43.5 | 30.6 | Active | Active | Active
0.392 | 0.026 | 0.604 | > 30 |  |  |  |  | NC(=O)COc1ccc(-c2cn3c(=O)n(-c4ccccc4)nc3c(N)n2)cc1 |  |  |  |  | 

Second part, the molecule before the results:

SMILES | Ki (Adenosine receptor A1) [µM] | Ki (Adenosine receptor A2a [1]) [µM] | Ki (Adenosine receptor A3) [µM] | IC50 (Adenosine receptor A2b) [µM] | IC50 (Adenosine receptor A2a [2]) [µM] | Ki (Adenosine receptor A2a [7]) [µM] | half-life [8] [h] | half-life [9] [h] | Activity (Microglia [3]) [%] | Activity (Microglia [4]) [%] | Activity (Microglia [5]) | Activity (Microglia [6]) | Activity (Mus musculus)
CC(C)(C)c1cc(C(=O)NCCOc2ccc(-c3cn4c(=O)n(-c5ccccc5)nc4c(N)n3)cc2)cc(C(C)(C)C)c1O | 13.7 | 14.8 | > 30 | > 30 |  |  |  |  |  |  |  |  | 
COc1c(C)cc(-c2cn3c(=O)n(-c4ccccc4)nc3c(N)n2)cc1C | 0.0045 | 0.00017 | 0.0086 | > 30 |  |  |  |  |  |  |  |  | 
COc1c(C(C)(C)C)cc(-c2cn3c(=O)n(-c4ccccc4)nc3c(N)n2)cc1C(C)(C)C | 0.108 | 0.142 | > 30 | > 30 |  |  |  |  |  |  |  |  | 
Cc1cc(-c2cn3c(=O)n(-c4ccccc4)nc3c(N)n2)cc(C)c1O | 0.0213 | 0.0025 | 0.1 | > 30 |  |  |  |  |  |  |  |  | 
COc1ccc(-c2cn3c(=O)n(-c4ccccc4)nc3c(N)n2)c(OC)c1 | 0.028 | 0.0024 | 0.118 | > 30 |  |  |  |  |  |  |  |  | 
